According to ChEMBL document CHEMBL3352507, “Preparation and antimalarial activity of a novel class of carbohydrate-derived, fused thiochromans” (Eur J Med Chem, 2014):

Experiments:
[1] = Cytotoxicity against human WI38 cells assessed as cell viability at 100 uM after 48 hrs by SRB assay; type: cell-based, WI-38; settings: read-out: Activity
Method in brief: (§1)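 WI-38 fibroblasts (passages 21–50) were seeded at 10 000 cells/well for 24 h, then exposed for 48 h to compound dissolved in DMSO and diluted in medium. Viable cells were fixed with cold 50% trichloroacetic acid and stained with sulforhodamine B. Bound dye was extracted with 10 mM Tris base and read at 540 nm. Viability relative to drug-free cells.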

[2] = test system: Plasmodium falciparum; test: Antimalarial activity against Plasmodium falciparum FCR3 after 48 hrs by parasite lactate dehydrogenase assay; type: functional, organism-based; settings: FCR3, 48 h
Method in brief: (§2)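 Parasite survival read by parasite lactate dehydrogenase (pLDH) assay. Single-concentration prescreen at […]; compounds with 0–15% survival were taken to dose–response. Ten three-fold serial dilutions in triplicate, incubated 48 h in a gassed airtight box, developed with NBT/PES. IC50 from sigmoidal curve of % survival relative to control against log concentration.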

[3] = test system: Plasmodium falciparum; test: Antimalarial activity against Plasmodium falciparum 3D7 after 48 hrs by parasite lactate dehydrogenase assay; type: functional, organism-based; settings: 3D7, 48 h; method in brief: as §2
[4] = Cytotoxicity against human WI38 cells assessed as cell viability at 0.01 uM after 48 hrs by SRB assay; type: cell-based, WI-38; settings: read-out: Activity; method in brief: as §1
[5] = Cytotoxicity against human WI38 cells assessed as cell viability at 1 uM after 48 hrs by SRB assay; type: cell-based, WI-38; settings: read-out: Activity; method in brief: as §1
[6] = Cytotoxicity against human WI38 cells assessed as cell viability at 10 uM after 48 hrs by SRB assay; type: cell-based, WI-38; settings: read-out: Activity; method in brief: as §1
[7] = Cytotoxicity against human WI38 cells after 48 hrs by SRB assay; type: cell-based; settings: WI-38, 48 h
Method in brief: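 WI-38 human fetal lung fibroblasts (passages 21–50) in EMEM with 10% FBS, 2 mM L-glutamine and gentamicin, at 37 °C and 5% CO2. Seeded at 10 000 cells/well, grown 24 h, then given compound in DMSO diluted in medium to 5 concentrations for 48 h. Cells were fixed with cold 50% TCA and stained with SRB, and dye was read at 540 nm. IC50 by non-linear regression against untreated controls.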

[8] = Cytotoxicity against human WI38 cells assessed as cell viability at 0.1 uM after 48 hrs by SRB assay; type: cell-based, WI-38; settings: read-out: Activity; method in brief: as §1

SMILES	IC50 [2] [µM]	IC50 [3] [µM]	viability at 48 h, 100 µM [1] [%]	viability at 48 h, 0.01 µM [4] [%]	viability at 48 h, 1 µM [5] [%]	viability at 48 h, 10 µM [6] [%]	IC50 [7] [µM]	viability at 48 h, 0.1 µM [8] [%]
Cc1ccc2c(c1)[C@H]1O[C@H](COCc3ccccc3)[C@@H](OCc3ccccc3)[C@H](OCc3ccccc3)[C@H]1C[S@+]2[O-]	4.11	> 100	69.7	103	99.1	95.9	> 100	101
COc1ccc2c(c1)[C@H]1O[C@H](COCc3ccccc3)[C@@H](OCc3ccccc3)[C@H](OCc3ccccc3)[C@H]1C[S@@+]2[O-]	2.07	2.21	27.2	97.4	97.2	55.4	8.76	98
[O-][S@+]1C[C@@H]2[C@@H](OCc3ccccc3)[C@H](OCc3ccccc3)[C@@H](COCc3ccccc3)O[C@@H]2c2c1ccc1ccccc21	2.17	2.55	79.4	101	96.7	94.5	> 100	98.5
CC(=O)OC[C@H]1O[C@@H]2c3cc(C(C)(C)C)ccc3SC[C@@H]2[C@@H](OC(C)=O)[C@@H]1OC(C)=O	> 100	> 100	–	–	–	–	–	–
CC(C)(C)c1ccc2c(c1)[C@H]1O[C@H](COCc3ccccc3)[C@@H](OCc3ccccc3)[C@H](OCc3ccccc3)[C@H]1C[S@+]2[O-]	0.33	0.3	55.9	102	100	92.8	> 100	102
Cc1ccc2c(c1)[C@H]1O[C@H](COCc3ccccc3)[C@@H](OCc3ccccc3)[C@H](OCc3ccccc3)[C@H]1CS2	3.37	> 100	72.8	97	97	90	> 100	96.3
Cc1cccc2c1SC[C@@H]1[C@@H](OCc3ccccc3)[C@H](OCc3ccccc3)[C@@H](COCc3ccccc3)O[C@H]21	2.26	> 100	68.8	103	97.5	85.4	> 100	99.5
[O-][S@@+]1C[C@@H]2[C@@H](OCc3ccccc3)[C@H](OCc3ccccc3)[C@@H](COCc3ccccc3)O[C@@H]2c2c1ccc1ccccc21	0.52	3.55	89	96	96	93.7	> 100	92.5
Cc1cccc2c1[S@+]([O-])C[C@@H]1[C@@H](OCc3ccccc3)[C@H](OCc3ccccc3)[C@@H](COCc3ccccc3)O[C@H]21	4.34	6.29	52.5	101	95.5	88.2	> 100	99.3
Cc1ccc2c(c1)[C@H]1O[C@H](COCc3ccccc3)[C@@H](OCc3ccccc3)[C@H](OCc3ccccc3)[C@H]1C[S@@+]2[O-]	2.91	2.57	70.3	101	100	92.6	> 100	101
COc1ccc2c(c1)[C@H]1O[C@H](COCc3ccccc3)[C@@H](OCc3ccccc3)[C@H](OCc3ccccc3)[C@H]1CS2	1.73	> 100	61	97	93.8	90.8	> 100	95.8
CC(C)(C)c1ccc2c(c1)[C@H]1O[C@H](CO)[C@@H](O)[C@H](O)[C@H]1CS2(=O)=O	> 100	> 100	–	–	–	–	–	–
CC(C)(C)c1ccc2c(c1)[C@H]1O[C@H](COCc3ccccc3)[C@@H](OCc3ccccc3)[C@H](OCc3ccccc3)[C@H]1C[S@@+]2[O-]	0.33	1.33	60.2	100	97.1	86.9	> 100	98.8
CC(=O)OC[C@H]1O[C@@H]2c3cc(C(C)(C)C)ccc3S(=O)(=O)C[C@@H]2[C@@H](OC(C)=O)[C@@H]1OC(C)=O	> 100	> 100	–	–	–	–	–	–
CC(C)(C)c1ccc2c(c1)[C@H]1O[C@H](COCc3ccccc3)[C@@H](OCc3ccccc3)[C@H](OCc3ccccc3)[C@H]1CS2	> 100	> 100	–	–	–	–	–	–
c1ccc(COC[C@H]2O[C@@H]3c4c(ccc5ccccc45)SC[C@@H]3[C@@H](OCc3ccccc3)[C@@H]2OCc2ccccc2)cc1	7.11	> 100	–	–	–	–	> 100	–
[O-][S@@+]1C[C@@H]2[C@@H](OCc3ccccc3)[C@H](OCc3ccccc3)[C@@H](COCc3ccccc3)O[C@@H]2c2ccccc21	10.3	> 100	–	–	–	–	> 100	–
CC(C)(C)c1ccc2c(c1)[C@H]1O[C@H](CO)[C@@H](O)[C@H](O)[C@H]1CS2	> 100	> 100	–	–	–	–	–	–

More lines, main results first:

IC50 [2] [µM]	IC50 [3] [µM]	SMILES	viability at 48 h, 100 µM [1] [%]	viability at 48 h, 0.01 µM [4] [%]	viability at 48 h, 1 µM [5] [%]	viability at 48 h, 10 µM [6] [%]	IC50 [7] [µM]	viability at 48 h, 0.1 µM [8] [%]
> 100	> 100	O=S1(=O)C[C@@H]2[C@@H](OCc3ccccc3)[C@H](OCc3ccccc3)[C@@H](COCc3ccccc3)O[C@H]2c2c1ccc1ccccc21	–	–	–	–	–	–
0.28	0.39	CC(C)(C)c1ccc2c(c1)[C@H]1O[C@H](COCc3ccccc3)[C@@H](OCc3ccccc3)[C@H](OCc3ccccc3)[C@H]1CS2(=O)=O	71.7	96.7	92.7	91	> 100	96.3
3.95	> 100	O=S1(=O)C[C@@H]2[C@@H](OCc3ccccc3)[C@H](OCc3ccccc3)[C@@H](COCc3ccccc3)O[C@@H]2c2ccccc21	67.8	97.8	97	92.4	> 100	97
3.21	4.14	O=S1(=O)C[C@@H]2[C@@H](OCc3ccccc3)[C@H](OCc3ccccc3)[C@@H](COCc3ccccc3)O[C@H]2c2ccccc21	–	–	–	–	> 100	–
1.69	2.34	Cc1ccc2c(c1)[C@@H]1O[C@H](COCc3ccccc3)[C@@H](OCc3ccccc3)[C@H](OCc3ccccc3)[C@H]1CS2(=O)=O	–	–	–	–	> 100	–
3.83	2.09	O=S1(=O)C[C@@H]2[C@@H](OCc3ccccc3)[C@H](OCc3ccccc3)[C@@H](COCc3ccccc3)O[C@@H]2c2c1ccc1ccccc21	–	–	–	–	> 100	–
2.05	3.46	c1ccc(COC[C@H]2O[C@@H]3c4ccccc4SC[C@@H]3[C@@H](OCc3ccccc3)[C@@H]2OCc2ccccc2)cc1	58.1	100	97.6	85	> 100	98.6
2.14	3.4	Cc1cccc2c1S(=O)(=O)C[C@@H]1[C@@H](OCc3ccccc3)[C@H](OCc3ccccc3)[C@@H](COCc3ccccc3)O[C@@H]21	–	–	–	–	> 100	–
1.7	1.8	COc1ccc2c(c1)[C@H]1O[C@H](COCc3ccccc3)[C@@H](OCc3ccccc3)[C@H](OCc3ccccc3)[C@H]1CS2(=O)=O	–	–	–	–	> 100	–
1.62	2.34	Cc1cccc2c1S(=O)(=O)C[C@@H]1[C@@H](OCc3ccccc3)[C@H](OCc3ccccc3)[C@@H](COCc3ccccc3)O[C@H]21	–	–	–	–	> 100	–
1.95	2.5	COc1ccc2c(c1)[C@@H]1O[C@H](COCc3ccccc3)[C@@H](OCc3ccccc3)[C@H](OCc3ccccc3)[C@H]1CS2(=O)=O	–	–	–	–	> 100	–
0.7	> 100	CC(C)(C)c1ccc2c(c1)[C@@H]1O[C@H](COCc3ccccc3)[C@@H](OCc3ccccc3)[C@H](OCc3ccccc3)[C@H]1CS2(=O)=O	–	–	–	–	> 100	–
> 100	> 100	[O-][S@+]1C[C@@H]2[C@@H](OCc3ccccc3)[C@H](OCc3ccccc3)[C@@H](COCc3ccccc3)O[C@@H]2c2ccccc21	–	–	–	–	–	–
